The text below walks through data of ChEMBL document CHEMBL3992483, “Traceless Solid-Phase α-Hydroxytropolone Synthesis” (Medchemcomm, 2016).

The subject of one data set is CEM-SS. Nature of the data set: (§1) Cytotoxicity against human CEM-SS cells assessed as reduction in cell viability by XTT assay. Format: cell-based. The conditions noted are these: cem-ss. In a few lines: (§2)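 Uninfected CEM-SS cells in the same plate as the HIV-1 RF infection assay. Compounds tested at 2-fold dilutions from 50 µM to 0.78 µM final, in duplicate. CC50 estimated by regression analysis.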
In general terms: Tetrazolium assays rely on reduction of a dye to a coloured formazan, in cell work by metabolically active cells.

Data set [1] concerns Human immunodeficiency virus 1. Nature of the data set: Stabilization of HIV1 RT-RNase H by sypro-orange dye-based differential scanning fluorimetric analysis. In a few lines: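 Thermal shift of HIV RT RNase H in 20 mM HEPES pH 7.5, 10 mM MgCl2, 100 mM NaCl with Sypro Orange at 1:2000. 1 µL of 1 mM compound in DMSO added to 49 µL of this buffer. Heated 30 to 80 °C in 0.2 °C steps, read at ex 483 / em 568 nm. ΔTm determined, duplicate runs.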
On the technique in general: DSF heats the sample and reads unfolding from a dye or from intrinsic fluorescence.

Data set [2] in a line: Inhibition of HIV1 RT-RNase H activity using 18-nucleotide 3'-fluorescein-labeled RNA/5'-dabsyl-labeled DNA hybrid after 10 mins by FRET assay. On the set-up: species or system Human immunodeficiency virus 1.
Data set [3] has as its system Human immunodeficiency virus 1. Nature of the data set: Antiviral activity against HIV1 RF infected in human CEM-SS cells assessed as cytoprotective effect by measuring cell viability at 0.78 to 50 uM by XTT assay relative to control. Format: functional. A digest of the protocol: (§3)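 HIV-1 strain RF infection of CEM-SS cells. Samples dissolved at 10 mM in DMSO, tested at 2-fold dilutions from 50 µM down to 0.78 µM final, in duplicate. EC50 estimated by regression analysis.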

The nature of data set [4]: as §1. Format: cell-based. The conditions noted are these: CEM-SS cells. In a few lines:
as §2

Data set [5] relates to Human immunodeficiency virus 1. As to the kind of experiment: Antiviral activity against HIV1 RF infected in human CEM-SS cells assessed as cytoprotective effect by measuring increase in cell viability by XTT assay. The class given is functional, cell-based. A digest of the protocol:
as §3

Structures are written as SMILES. Several values for one entry are separate records, joined by “and”; a condition that tells them apart may be missing. Identical values can stand only once.

For `Cc1cc(O)c(=O)c(O)cc1C(=O)c1ccccc1`, the half-maximal cytotoxic concentration (CC50) (commonly the concentration that lowers cell viability or growth by half) in the data set with CEM-SS is 2600 to 8800 nM and 7200 to 8800 nM. Moreover, the thermal shift (ΔTm) – broadly, the shift of the melting midpoint relative to a reference – in data set [1] was 2.5 °C and 2.9 °C. In data set [2], the IC50 (commonly the concentration needed to halve the response being measured) was 320 nM and 220 nM. Moreover, the Activity in data set [3] is less than 35%.
Consider `Cc1cc(O)c(=O)c(O)cc1C(=O)c1ccc(-c2ccccc2)cc1`, for which the CC50 with CEM-SS lay within 100 to 830 nM; in data set [4] it was 140 to 970 nM. Also, the ΔTm in data set [1] is 1.7 °C and 1.9 °C. The half-maximal inhibitory concentration (IC50) in data set [2] was 1000 nM and 590 nM. Besides, in data set [3], the Activity is reported as less than 35%.
Consider `COC(=O)c1cc(O)c(=O)c(O)cc1C`, for which the CC50 in the data set on CEM-SS was 5400 to 11000 nM and 15000 nM. Also, the half-maximal effective concentration (EC50) (commonly the midpoint of the concentration-response curve) in data set [5] was 2200 to 4200 nM and 7200 to 7700 nM. In addition, the shift in melting temperature (ΔTm) in data set [1] was 2.9 °C and 2.7 °C. Besides, in data set [2], the IC50 was 440 nM and 160 nM.
Consider `CC(=O)c1cc(O)c(=O)c(O)cc1C`, for which, in the data set with CEM-SS, the cytotoxic concentration (CC50) was 7700 to 24000 nM and 20000 to 21000 nM. Besides, in data set [5], the EC50 is 2800 to 5200 nM and 6500 to 7300 nM. For the same molecule, in data set [1], the ΔTm is 2.3 °C and 2.9 °C. Besides, the IC50 in data set [2] is 570 nM and 290 nM.
Consider `Cc1cc(O)c(=O)c(O)cc1-c1ccc(C(F)(F)F)cc1`, for which the values for the CC50 (with CEM-SS; in data set [4]) were 2200 to 6700 nM and 2300 to 7100 nM, respectively. Besides, the thermal shift (ΔTm) in data set [1] was 0.2 °C and 0.9 °C. The IC50 in data set [2] is 800 nM and 1100 nM. In addition, the Activity in data set [3] is on record as less than 35%.
For `Cc1cc(O)c(=O)c(O)cc1C(=O)C1CCCCC1`, the figures for the CC50 (in the data set with CEM-SS; in data set [4]) were 2700 to 7000 nM and 2300 to 3100 nM, respectively. In addition, the ΔTm in data set [1] is 2 °C and 2.4 °C. Moreover, the concentration for half-maximal inhibition (IC50) in data set [2] was 520 nM and 210 nM. The Activity in data set [3] was less than 35%.
`Cc1cc(O)c(=O)c(O)cc1-c1ccccc1`: the CC50 in the data set on CEM-SS was 5600 to 7000 nM and 2500 to 3700 nM. The ΔTm in data set [1] is 2.2 °C and 1.5 °C. Besides, in data set [2], the IC50 is 250 nM and 390 nM. Besides, the Activity in data set [3] is listed as less than 35%.
In the case of `Cc1cc(O)c(=O)c(O)cc1-c1cccc2ccccc12`, the 50% cytotoxic concentration (CC50) in the data set on CEM-SS is 3300 to 6700 nM; in data set [4] it was 2100 to 5400 nM. Moreover, in data set [1], the shift in melting temperature (ΔTm) is 1 °C and 1.5 °C. In data set [2], the IC50 is 560 nM and 260 nM. The Activity in data set [3] is reported as less than 35%.
Take `CCOC(=O)c1cc(O)c(=O)c(O)cc1C`: in the data set with CEM-SS, the 50% cytotoxic concentration (CC50) was 8500 to 9700 nM and 22000 nM. The EC50 in data set [5] (Human immunodeficiency virus 1, RF, CEM-SS) was in the range of 4800 to 5100 nM. The thermal shift (ΔTm) in data set [1] was 2.9 °C and 2.4 °C. The half-maximal inhibitory concentration (IC50) in data set [2] is 540 nM and 250 nM. The Activity in data set [3] was less than 50%.
